ARFGAP1 inhibitor: inhibitors of rat ARFGAP1. inhibition, % at 16.5 µM. 360,000 compounds, 0.26% hits. Arfgap1-stimulated ARF1 GTP hydrolysis, GDP FP detection. AID 651572;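 active means inhibition above a per-plate limit, mean inhibition of low control wells plus 3 SD, cut at about 25% in these data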;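 further: 0% = DMSO wells with enzyme and 100% = wells lacking Arfgap1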
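Assay system: Rat Arfgap1 GAP domain (His6, aa 1-136), purified enzyme | Buffer or medium: HEPES 25 mM pH 7.5, NaCl 150 mM, MgCl2, DTT | Schedule: GTP hydrolysis reaction 2 h at 25 °C | Signal: FP of antibody-bound GDP Alexa 633 tracer, ex 620/em 688 nm | Measure: Percent inhibition of Arfgap1-stimulated GTP hydrolysis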
sPLA2-III inh: Blocks human group III sPLA2 activity | Q9NZ20 | QFRET BODIPY PC-A2 liposome hydrolysis, fluorescence | inhibition, % at 12.2 µM | 370,000 compounds, 0.56% hits | AID 743126;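 active means inhibition above mean plus 3 SD of compounds lying within the high and low control bounds, cut at about 19% in these data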;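 further: 0% = median of test compound wells and 100% = no enzyme DMSO wells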
Target sequence (Q9NZ20 whole entry, looked up): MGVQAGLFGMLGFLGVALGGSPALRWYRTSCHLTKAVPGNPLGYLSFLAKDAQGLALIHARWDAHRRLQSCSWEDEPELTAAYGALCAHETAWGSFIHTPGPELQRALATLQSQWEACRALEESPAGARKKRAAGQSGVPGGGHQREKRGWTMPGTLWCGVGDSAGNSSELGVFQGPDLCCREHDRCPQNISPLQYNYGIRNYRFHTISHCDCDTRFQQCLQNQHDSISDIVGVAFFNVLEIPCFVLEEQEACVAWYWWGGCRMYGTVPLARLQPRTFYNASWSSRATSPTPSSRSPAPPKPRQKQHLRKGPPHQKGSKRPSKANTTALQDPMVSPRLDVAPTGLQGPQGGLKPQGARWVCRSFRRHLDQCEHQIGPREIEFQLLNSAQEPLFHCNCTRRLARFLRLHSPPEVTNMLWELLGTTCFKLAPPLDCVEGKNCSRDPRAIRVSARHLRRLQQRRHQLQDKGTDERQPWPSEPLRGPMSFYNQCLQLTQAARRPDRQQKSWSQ
Rev-erbA mod: modulates human Rev-erb alpha binding to DNA. P20393. 370,000 compounds, 0.79% hits. AID 1259318. activity, % at 10 µM. Rev-erbα–FITC-DNA binding, fluorescence polarization, 90 min;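 active means activity above about 14%, limit read from the data; passing the limit was not always enough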;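 further: 0% = DMSO wells with 35 nM protein and 100% = DMSO wells with 750 nM protein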
MsrA inhibitor: inhibitors of bovine MsrA; inhibition, % at 15.5 µM; purified bovine MsrA, absorbance read-out; 360,000 compounds, 0.75% hits; in the data active means inhibition above about 4.5%;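 further: 0% = vehicle wells with enzyme and 100% = reference inhibitor wells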
MsrA act: bovine methionine sulfoxide reductase A activation; 360,000 compounds, 0.3% hits; activation, % at 10.6 µM; purified bovine MsrA, absorbance read-out; AID 602163; in the data active means activation above about 7.5%;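 further: 0% = vehicle and 100% = reference activator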
ASAP1 GAP inh: blocks human ASAP1-stimulated Arf1 GTP hydrolysis | Q9ULH1 | GDP FP detection | inhibition, % at 16.5 µM | 360,000 compounds, 0.19% hits; in the data active means inhibition above about 25%;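 further: 0% = vehicle with enzyme and substrate and 100% = no enzyme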
Rev-erbA confirm: confirmation of modulators of human Rev-erb alpha DNA binding; shares compounds with Rev-erbA mod; Rev-erb alpha FITC-DNA binding, fluorescence polarization, 90 min; activation, % at 25 µM; 3,000 compounds, 61% hits;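 active means activation at or above a set limit, or at least 3 SD above the negative control mean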;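 further: 0% = 35 nM protein with DMSO and 100% = 750 nM protein high control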
RORg DNA counter: affects RORgamma DNA binding in a Rev-erb alpha counter-screen | shares compounds with Rev-erbA mod | purified RORgamma protein-FITC-DNA binding, fluorescence polarization | IC50, µM | 910 compounds, 8% hits | AID 1259320;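 active means Compounds whose fitted half-maximal concentration for disrupting protein-DNA binding is below 10 micromolar; the record names Rev-erb in its text, so the target is in doubt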
The depositor's hits bear a star; i = inactive; / = no result shown. The list is not random: actives were taken first. Their share in the collection is about 2.7%.

SMILES	ARFGAP1 inhibitor	sPLA2-III inh	Rev-erbA mod	MsrA inhibitor	MsrA act	ASAP1 GAP inh	Rev-erbA confirm	others
CCn1c(-c2ccc3ncccc3c2)n[nH]c1=S	2	7	0	1	-1	6	/
O=C(Nc1ccc(-c2nc3ccccc3s2)c(O)c1)C1=COCCO1	-5	-6	87*	2	-1	-5	12
C=CCn1c(SCCNC(C)=O)nc2cc(-c3ccccc3)sc2c1=O	-11	8	49*	1	-4	0	54*	RORg DNA counter=>40
NC(=O)/C(N=Nc1ccccc1)=N/Nc1ccccc1	-3	8	8	4	2	0	/
O=C(Nc1ccc2c(c1)C(=O)NC2=O)c1cc(Cl)ccc1Cl	-2	3	144*	1	-3	8	121*	RORg DNA counter=>40
CCN(CC)C(=O)CSc1nc(N)c(C#N)c(-c2cccs2)c1C#N	8	3	33*	2	-2	-8	33*	RORg DNA counter=>40
Cc1cc(NC(=O)CSc2nc(C(C)(C)C)nc3ccccc23)no1	6	5	36*	-1	-2	-6	13
CCOc1nc(-c2ccccc2)ccc1-c1noc(-c2cccs2)n1	-2	9	40*	0	-2	3	14
COc1ccccc1C(=O)Nc1nc2ccccc2s1	12	-4	34*	1	-2	-2	41*	RORg DNA counter=>40
CCc1nnc2sc(-c3ccc(NC(=O)c4ccc5c(c4)OCCO5)cc3)nn12	2	-1	92*	1	1	1	58*
CCc1ccc(-c2cc(C)no2)cc1S(=O)(=O)N1CCN(c2cc(C)ccc2C)CC1	4	2	3	0	-5	-7	/
Cc1ccc(S(=O)(=O)N2C3CC(c4ccccc4)N(S(=O)(=O)c4ccccc4Cl)CC3C(=O)C[C@H]2c2ccccc2)cc1 (stereo partly drawn)	10	-17	3	0	/	16	/
Cc1ccc(C(=O)NC(=S)Nc2ccc(-c3cc4ccccc4oc3=O)cc2)c(C)c1	9	2	68*	1	-5	2	18*
Cc1nnsc1Sc1ccccn1	0	0	-1	-2	-4	9	/
COc1ccc(Cn2c(NC(=O)c3ccccc3)nc(Cc3ccccc3)c2Cc2ccccc2)cc1	/	10	3	/	/	/	/
O=C(COc1ccccc1)Nc1nc2cc3c(cc2s1)OCCO3	-12	-8	76*	-1	-5	8	50*	RORg DNA counter=>40
Cc1nc(SCC(N)=O)[nH]c(=O)c1C	/	-1	0	/	/	/	/
COc1ccc(C(=O)COC(=O)c2cc(S(=O)(=O)N3CCCCC3)ccc2N2CCOCC2)c(OC)c1	-12	-9	18*	2	-3	0	12
COC(=O)[C@]12CCCCC=C1N(Cc1ccc3c(c1)OCO3)C(=O)[C@H](CC(=O)NCC13CC4CC(CC(C4)C1)C3)C2	15	-22	0	-1	/	-13	/
NS(=O)(=O)c1ccc(CCNc2ccn3nc(-c4ccc(OCCN5CCOCC5)cc4)cc3n2)cc1	20	-33	0	-1	-2	5	/
COc1ccc2c(-c3ccccc3)cc(SCC(=O)NC(N)=O)nc2c1	13	6	40*	1	-3	4	14
Cn1c2c(c(=O)n(C)c1=O)CS(=O)c1ccccc1N2 (stereo not drawn)	-10	18	-2	1	-4	-13	/
O=C(NNc1nc2c(F)cc(F)cc2s1)C1=COCCO1	3	15	-1	0	-2	0	/
CCCCN1C[C@@H](COCc2ccccc2)Oc2cccc(F)c2S1(=O)=O	/	-6	17*	/	/	/	0
CCOc1ccccc1-c1nc(-c2ccc(NC(=O)Cc3ccc(OC)cc3)cc2)no1	-2	-4	43*	1	-5	5	70*	RORg DNA counter=>40
CC(=O)Nc1ccc(N2C(=O)c3cccc4c(O)ccc(c34)C2=O)cc1	-6	-79	29*	0	-1	-4	40*	RORg DNA counter=1.2*

Bioassay records (PubChem BioAssay)
